The record followed here is ChEMBL document CHEMBL1828531, “Pyrazol-3-propanoic acid derivatives as novel inhibitors of leukotriene biosynthesis in human neutrophils” (Eur J Med Chem, 2011).

Chain of Prostaglandin G/H synthase 1 (P23219 whole entry): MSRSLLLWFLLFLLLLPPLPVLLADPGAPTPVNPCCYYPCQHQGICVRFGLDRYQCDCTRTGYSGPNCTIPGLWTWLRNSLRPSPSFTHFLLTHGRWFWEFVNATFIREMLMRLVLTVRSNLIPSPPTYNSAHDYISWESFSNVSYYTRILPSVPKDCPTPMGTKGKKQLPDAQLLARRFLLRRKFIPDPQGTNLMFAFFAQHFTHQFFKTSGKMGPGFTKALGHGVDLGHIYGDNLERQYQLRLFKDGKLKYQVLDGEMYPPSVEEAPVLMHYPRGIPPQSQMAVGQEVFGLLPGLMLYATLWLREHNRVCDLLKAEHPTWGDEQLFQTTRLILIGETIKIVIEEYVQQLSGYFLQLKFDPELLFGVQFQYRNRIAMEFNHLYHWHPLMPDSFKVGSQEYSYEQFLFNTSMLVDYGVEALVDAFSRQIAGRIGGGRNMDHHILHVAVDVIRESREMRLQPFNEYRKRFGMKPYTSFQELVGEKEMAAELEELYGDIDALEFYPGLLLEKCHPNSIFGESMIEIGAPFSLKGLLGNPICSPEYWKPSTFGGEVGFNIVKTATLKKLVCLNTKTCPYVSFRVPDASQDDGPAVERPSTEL

The first assay deals with T1, Prostaglandin G/H synthase 2 (Homo sapiens, UniProt P35354).
T1 sequence (P35354 whole entry): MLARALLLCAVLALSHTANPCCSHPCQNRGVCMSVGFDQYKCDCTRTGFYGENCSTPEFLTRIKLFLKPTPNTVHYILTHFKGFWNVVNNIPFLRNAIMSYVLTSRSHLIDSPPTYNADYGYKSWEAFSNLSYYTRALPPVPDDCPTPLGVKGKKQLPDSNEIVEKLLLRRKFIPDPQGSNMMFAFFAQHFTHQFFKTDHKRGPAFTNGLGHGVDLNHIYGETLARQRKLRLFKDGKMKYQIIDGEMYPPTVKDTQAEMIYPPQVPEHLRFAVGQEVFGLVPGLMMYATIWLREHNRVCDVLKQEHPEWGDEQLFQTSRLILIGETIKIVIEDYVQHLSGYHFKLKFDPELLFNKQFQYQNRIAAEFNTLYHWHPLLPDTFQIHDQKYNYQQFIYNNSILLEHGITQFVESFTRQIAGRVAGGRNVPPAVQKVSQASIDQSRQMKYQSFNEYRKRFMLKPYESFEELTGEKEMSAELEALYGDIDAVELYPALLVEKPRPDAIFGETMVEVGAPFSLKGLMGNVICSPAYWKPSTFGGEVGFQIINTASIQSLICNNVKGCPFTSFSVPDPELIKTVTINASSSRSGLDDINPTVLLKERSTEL
Description: Inhibition of COX2-mediated 6-keto PGF1alpha production in IL1-beta stimulated human A549 cells after 10 mins by EIA. It is filed as cell-based. In outline: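 A549 cells stimulated with IL-1β (1 ng/ml) 72 h in DMEM with 2% FCS, trypsinized and washed. 10^6 cells/mL PBS with 1 mM CaCl2 preincubated with compound 10 min at 37 °C. 3 µM AA added for 15 min at 37 °C, stopped on ice. 6-keto PGF1α in supernatant measured by EIA.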
As to `CCOC(=O)C1CCN(C(=O)CCc2cc(-c3ccc(C)cc3)n(-c3ccccc3)n2)CC1`, the IC50 (usually the concentration that gives 50% inhibition) is over 10 µM.

The compound `CC(C)(C)c1ccc(CN2CCN(C(=O)CCc3cc(-c4ccc(F)cc4)n(-c4ccc(Cl)nn4)n3)CC2)cc1` returned an IC50 of over 10 µM.

In turn, `CCOC(=O)C1CCN(C(=O)CCc2cc(-c3ccc(C(F)(F)F)cc3)n(-c3ccc(Cl)nn3)n2)CC1` returned an IC50 of over 10 µM.

Compound `Cc1ccc(-c2cc(CCC(=O)Oc3ccc(C(C)C)cc3)nn2-c2ccc(Cl)nn2)cc1` had an IC50 of over 10 µM.

The compound `Cc1ccc(-c2cc(CCC(=O)Oc3ccc(C(C)C)cc3)nn2-c2ccc3ccccc3n2)cc1` had an IC50 of over 10 µM.

The compound `Cc1ccc(-c2cc(CCC(=O)N3CCN(Cc4ccc(C(C)(C)C)cc4)CC3)nn2-c2ccc3ccccc3n2)cc1` gave an IC50 of over 10 µM.

`CCOC(=O)C1CCN(C(=O)CCc2cc(-c3ccc(C)cc3)n(-c3ccc4ccccc4n3)n2)CC1` displayed an IC50 of over 10 µM.

In the case of `Cc1ccc(-c2cc(CCC(=O)N3CCN(Cc4ccc(C(C)(C)C)cc4)CC3)nn2-c2ccccc2)cc1`, the IC50 is over 10 µM.

`Cc1ccc(-c2cc(CCC(=O)Oc3ccc(C(C)C)cc3)nn2-c2ccccc2)cc1` returned an IC50 of over 10 µM.

For the next assay, the target named is Prostaglandin G/H synthase 1 (Homo sapiens, UniProt P23219). Description: Inhibition of COX1-mediated 12-HHT production in human platelet assessed as residual activity at 10 uM after 5 mins by HPLC analysis. The method, boiled down:
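Washed human platelets, 10^8/mL in PBS with 1 mM CaCl2, preincubated with compound 4 min at 4 °C then 1 min at 37 °C. 5 µM AA added for 5 min at 37 °C. Methanol/HCl stop, PGB1 added, 12-HHT by HPLC. Residual activity at 10 µM. IC50 by interpolation from 4–5 concentrations.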
Consider `CCOC(=O)C1CCN(C(=O)CCc2cc(-c3ccc(C)cc3)n(-c3ccccc3)n2)CC1`, for which the Activity is 57.1%.

Regarding `CC(C)(C)c1ccc(CN2CCN(C(=O)CCc3cc(-c4ccc(F)cc4)n(-c4ccc(Cl)nn4)n3)CC2)cc1`, the Activity was determined as 82.9%.

For the compound `CCOC(=O)C1CCN(C(=O)CCc2cc(-c3ccc(C(F)(F)F)cc3)n(-c3ccc(Cl)nn3)n2)CC1`, the Activity was 102%.

`Cc1ccc(-c2cc(CCC(=O)Oc3ccc(C(C)C)cc3)nn2-c2ccc(Cl)nn2)cc1`: the Activity came out at 51.1%.

`Cc1ccc(-c2cc(CCC(=O)N3CCN(Cc4ccc(C(C)(C)C)cc4)CC3)nn2-c2ccc3ccccc3n2)cc1`: the Activity worked out at 8.2%.

Turning to `CCOC(=O)C1CCN(C(=O)CCc2cc(-c3ccc(C)cc3)n(-c3ccc4ccccc4n3)n2)CC1`, the Activity was 15.9%.

On to `Cc1ccc(-c2cc(CCC(=O)N3CCN(Cc4ccc(C(C)(C)C)cc4)CC3)nn2-c2ccccc2)cc1`, for which the Activity worked out at 21%.

In the case of `Cc1ccc(-c2cc(CCC(=O)Oc3ccc(C(C)C)cc3)nn2-c2ccccc2)cc1`, the Activity was 10.6%.

For a further assay, the target named is T2, Polyunsaturated fatty acid 5-lipoxygenase (Homo sapiens, UniProt P09917).
T2 sequence (P09917 whole entry): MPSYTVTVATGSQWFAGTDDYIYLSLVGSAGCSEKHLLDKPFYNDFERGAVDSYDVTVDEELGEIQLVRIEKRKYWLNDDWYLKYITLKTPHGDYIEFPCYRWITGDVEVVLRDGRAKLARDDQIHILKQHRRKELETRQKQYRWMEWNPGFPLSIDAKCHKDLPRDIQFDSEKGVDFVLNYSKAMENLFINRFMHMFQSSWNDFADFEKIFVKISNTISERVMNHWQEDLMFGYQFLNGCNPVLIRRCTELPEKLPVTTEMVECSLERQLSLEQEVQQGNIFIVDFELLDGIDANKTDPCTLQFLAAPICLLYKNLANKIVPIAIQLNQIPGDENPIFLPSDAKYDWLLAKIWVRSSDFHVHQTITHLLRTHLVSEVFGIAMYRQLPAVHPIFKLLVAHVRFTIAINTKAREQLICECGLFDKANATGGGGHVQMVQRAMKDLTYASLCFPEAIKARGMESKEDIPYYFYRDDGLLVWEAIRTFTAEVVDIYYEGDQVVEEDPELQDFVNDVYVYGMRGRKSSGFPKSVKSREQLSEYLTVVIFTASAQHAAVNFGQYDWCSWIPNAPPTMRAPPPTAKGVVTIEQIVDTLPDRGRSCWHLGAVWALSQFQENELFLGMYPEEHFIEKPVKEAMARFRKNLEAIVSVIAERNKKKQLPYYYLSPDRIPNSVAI
The assay can be described thus: Inhibition of 5-Lipoxygenase in arachidonic acid-stimulated human neutrophils after 15 mins by HPLC analysis in presence of A23187. In outline: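 Human neutrophils, 5 × 10^6/mL in PBS/glucose/1 mM CaCl2, preincubated 15 min at RT, then 2.5 µM A23187 plus 20 µM AA for 10 min at 37 °C. Methanol stop, PGB1 internal standard, HPLC of LTB4, its all-trans isomers and 5-H(p)ETE. Residual % versus 0.3% DMSO vehicle, mean ± SEM, n = 3–5. IC50 by linear interpolation from 4–5 concentrations.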
Regarding `CCOC(=O)C1CCN(C(=O)CCc2cc(-c3ccc(C)cc3)n(-c3ccccc3)n2)CC1`, the IC50 turned out to be 2.4 µM.

As to `CC(C)(C)c1ccc(CN2CCN(C(=O)CCc3cc(-c4ccc(F)cc4)n(-c4ccc(Cl)nn4)n3)CC2)cc1`, the IC50 turned out to be 1.6 µM.

For `CCOC(=O)C1CCN(C(=O)CCc2cc(-c3ccc(C(F)(F)F)cc3)n(-c3ccc(Cl)nn3)n2)CC1`, the half-inhibitory concentration (IC50) was found to be 15 µM.

Regarding `Cc1ccc(-c2cc(CCC(=O)Oc3ccc(C(C)C)cc3)nn2-c2ccc(Cl)nn2)cc1`, the IC50 came out at 8 µM.

Regarding `Cc1ccc(-c2cc(CCC(=O)Oc3ccc(C(C)C)cc3)nn2-c2ccc3ccccc3n2)cc1`, the half-maximal inhibitory concentration (IC50) is over 10 µM.

Regarding `Cc1ccc(-c2cc(CCC(=O)N3CCN(Cc4ccc(C(C)(C)C)cc4)CC3)nn2-c2ccc3ccccc3n2)cc1`, the IC50 was found to be 3.5 µM.

Turning to `CCOC(=O)C1CCN(C(=O)CCc2cc(-c3ccc(C)cc3)n(-c3ccc4ccccc4n3)n2)CC1`, the IC50 was 4 µM.

`Cc1ccc(-c2cc(CCC(=O)N3CCN(Cc4ccc(C(C)(C)C)cc4)CC3)nn2-c2ccccc2)cc1`: the IC50 is 2.7 µM.

For `Cc1ccc(-c2cc(CCC(=O)Oc3ccc(C(C)C)cc3)nn2-c2ccccc2)cc1`, the IC50 worked out at 2 µM.

Another assay deals with T3, Polyunsaturated fatty acid 5-lipoxygenase (Homo sapiens) (UniProt P09917).
T3 sequence (whole entry): T2 sequence (P09917 whole entry)
Description: Inhibition of recombinant human 5-Lipoxygenase expressed in Escherichia coli lysate assessed as residual activity using arachidonic acid as substrate at 10 uM after 10 mins by HPLC analysis. The method, boiled down: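 Human 5-LO expressed at 30 °C in E. coli MV1190 (pT3-5LO); lysate 40,000 g supernatant in PBS pH 7.4 with 1 mM EDTA. Preincubated with compound 10 min at 4 °C, warmed 30 s at 37 °C. Started with 2 mM CaCl2 plus 20 µM AA, 10 min at 37 °C. Methanol stop, HPLC. Residual % versus 0.3% DMSO vehicle, n = 3–5.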
Regarding `CCOC(=O)C1CCN(C(=O)CCc2cc(-c3ccc(C)cc3)n(-c3ccccc3)n2)CC1`, the Activity was found to be 79.5%.

`CC(C)(C)c1ccc(CN2CCN(C(=O)CCc3cc(-c4ccc(F)cc4)n(-c4ccc(Cl)nn4)n3)CC2)cc1`: the Activity was 103%.

As for `CCOC(=O)C1CCN(C(=O)CCc2cc(-c3ccc(C(F)(F)F)cc3)n(-c3ccc(Cl)nn3)n2)CC1`, the Activity came out at 84%.

Turning to `Cc1ccc(-c2cc(CCC(=O)Oc3ccc(C(C)C)cc3)nn2-c2ccc(Cl)nn2)cc1`, the Activity is 83.4%.

On to `Cc1ccc(-c2cc(CCC(=O)Oc3ccc(C(C)C)cc3)nn2-c2ccc3ccccc3n2)cc1`, for which the Activity amounted to 86.1%.

Turning to `Cc1ccc(-c2cc(CCC(=O)N3CCN(Cc4ccc(C(C)(C)C)cc4)CC3)nn2-c2ccc3ccccc3n2)cc1`, the Activity was determined as 115%.

On to `CCOC(=O)C1CCN(C(=O)CCc2cc(-c3ccc(C)cc3)n(-c3ccc4ccccc4n3)n2)CC1`, for which the Activity amounted to 55.9%.

In the case of `Cc1ccc(-c2cc(CCC(=O)N3CCN(Cc4ccc(C(C)(C)C)cc4)CC3)nn2-c2ccccc2)cc1`, the Activity was 62.9%.

As for `Cc1ccc(-c2cc(CCC(=O)Oc3ccc(C(C)C)cc3)nn2-c2ccccc2)cc1`, the Activity amounted to 92.6%.
